From ChEMBL document CHEMBL3046613 (J Agric Food Chem, 2010)
Converted amounts (≈) assume the structure as drawn. Structures can show the parent of a compound that is named as a salt.

Columns and labels:
[1] = tested on: Tobacco mosaic virus; test: Antiviral activity against Tobacco mosaic virus (TMV) inoculated on whole Nicotiana tabacum leaves followed by smearing with 100 ug/mL compound solution on left side of leaves assessed as viral infection curative effect measured 3 to 4 days post viral infection; format: functional
How it was run: (§1)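 Whole growing N. tabacum L. leaves of the same age were dip-inoculated with TMV at 6.0 × 10-3 mg/mL.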

[2] = tested on: Tobacco mosaic virus; test: Antiviral activity against Tobacco mosaic virus (TMV) pre-treated with 100 ug/mL compound for 30 min followed by inoculation on left side of Nicotiana tabacum leaves assessed as virus inactivation effect measured 3 to 4 days post viral infection; format: functional
How it was run: (§2)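 TMV was mixed with an equal volume of compound solution for 30 min, then inoculated on the left half of N. tabacum L. leaves. A solvent-plus-virus mixture was inoculated on the right half as control. Local lesions were counted 3-4 days after inoculation. Each compound was run in three replicates.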

[3] = tested on: Tobacco mosaic virus; test: Antiviral activity against Tobacco mosaic virus (TMV) inoculated on fresh tobacco leaves followed by dipping into compound solution for 20 min and measured 72 hr post compound treatment by half-leaf method; format: functional, organism-based
How it was run: (§3)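 Half-leaf method. Fresh tobacco leaves at the 5-6 growth stage were inoculated by juice-leaf rubbing with TMV at 5.88 × 10-2 μg/mL. Leaves were cut into halves along the main vein. Each half was immersed for 20 min in compound solution or in double-distilled water, then cultured at 25 °C for 72 h. Each concentration was run at least three times.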

[4] = tested on: Tobacco mosaic virus; test: Antiviral activity against Tobacco mosaic virus (TMV) inoculated on fresh tobacco leaves followed by dipping into compound solution at 5 ug/mL for 20 min and measured 72 hr post compound treatment by half-leaf method; format: functional; how it was run: as §3
[5] = tested on: Tobacco mosaic virus; test: Antiviral activity against Tobacco mosaic virus (TMV) inoculated on fresh tobacco leaves followed by dipping into compound solution at 25 ug/mL for 20 min and measured 72 hr post compound treatment by half-leaf method; format: functional; how it was run: as §3
[6] = tested on: Tobacco mosaic virus; test: Antiviral activity against Tobacco mosaic virus (TMV) inoculated on fresh tobacco leaves followed by dipping into compound solution at 50 ug/mL for 20 min and measured 72 hr post compound treatment by half-leaf method; format: functional; how it was run: as §3
[7] = tested on: Tobacco mosaic virus; test: Antiviral activity against Tobacco mosaic virus (TMV) inoculated on fresh tobacco leaves followed by dipping into compound solution at 100 ug/mL for 20 min and measured 72 hr post compound treatment by half-leaf method; format: functional; how it was run: as §3
[8] = tested on: Tobacco mosaic virus; test: Antiviral activity against Tobacco mosaic virus (TMV) inoculated on 100 ug/mL compound smeared Nicotiana tabacum leaves assessed as protective effect against viral infection measured 3 to 4 days post viral infection; format: functional
How it was run: (§4)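 N. tabacum L. leaves of the same age were used. Compound solution was smeared on the left half and solvent control on the right half. Leaves were inoculated with TMV 12 h later.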

[9] = tested on: Tobacco mosaic virus; test: Antiviral activity against Tobacco mosaic virus (TMV) inoculated on fresh tobacco leaves followed by dipping into compound solution at 40 ug/mL for 20 min and measured 72 hr post compound treatment by half-leaf method; format: functional; conditions: for inhibition at 40 µg/mL: Tobacco mosaic virus; how it was run: as §3
[10] = tested on: Tobacco mosaic virus; test: Antiviral activity against Tobacco mosaic virus (TMV) inoculated on fresh tobacco leaves followed by dipping into compound solution at 125 ug/mL for 20 min and measured 72 hr post compound treatment by half-leaf method; format: functional; how it was run: as §3
[11] = tested on: Tobacco mosaic virus; test: Antiviral activity against Tobacco mosaic virus (TMV) inoculated on fresh tobacco leaves followed by dipping into compound solution at 250 ug/mL for 20 min and measured 72 hr post compound treatment by half-leaf method; format: functional; how it was run: as §3
[12] = tested on: Tobacco mosaic virus; test: Antiviral activity against Tobacco mosaic virus (TMV) inoculated on fresh tobacco leaves followed by dipping into compound solution at 500 ug/mL for 20 min and measured 72 hr post compound treatment by half-leaf method; format: functional; how it was run: as §3
[13] = tested on: Tobacco mosaic virus; test: Antiviral activity against Tobacco mosaic virus (TMV) inoculated on whole Nicotiana tabacum leaves followed by smearing with 500 ug/mL compound solution on left side of leaves assessed as viral infection curative effect measured 3 to 4 days post viral infection; format: functional; how it was run: as §1
[14] = tested on: Tobacco mosaic virus; test: Antiviral activity against Tobacco mosaic virus (TMV) pre-treated with 500 ug/mL compound for 30 min followed by inoculation on left side of Nicotiana tabacum leaves assessed as virus inactivation effect measured 3 to 4 days post viral infection; format: functional; how it was run: as §2
[15] = tested on: Tobacco mosaic virus; test: Antiviral activity against Tobacco mosaic virus (TMV) inoculated on 500 ug/mL compound smeared Nicotiana tabacum leaves assessed as protective effect against viral infection measured 3 to 4 days post viral infection; format: functional; how it was run: as §4

Row | Structure (SMILES) | Activity [1] [%] | Activity [2] [%] | EC50 [3] [µg/mL] | inhibition at 5 µg/mL [4] [%] | inhibition at 25 µg/mL [5] [%] | inhibition at 50 µg/mL [6] [%] | inhibition at 100 µg/mL [7] [%] | Activity [8] [%] | inhibition (INH) [9] [%] | inhibition at 40 µg/mL [9] [%] | inhibition at 125 µg/mL [10] [%] | inhibition at 250 µg/mL [11] [%] | inhibition at 500 µg/mL [12] [%] | Activity [13] [%] | Activity [14] [%] | Activity [15] [%]
1 | CC1(C)C2CC[C@]1(S(=O)(=O)O)C(=O)C2.COc1cc2c3c(c4cc(OC)c(OC)cc4c2cc1OC)CN1CCCC1C3 (stereo unspecified) | 65.5 | 55.6 | 23.6 | 32.3 | 42.4 | 60.6 | 73.9 | 47.7 | – | – | – | – | – | – | – | –
2 | COc1cc(/C=C/C(=O)O)ccc1O.COc1cc2c3c(c4cc(OC)c(OC)cc4c2cc1OC)CN1CCCC1C3 (stereo unspecified) | 13.8 | 51.1 | 40.3 | 15.7 | 18.5 | 68.5 | 72.2 | 45.5 | – | – | – | – | – | – | – | –
3 | COc1cc2c3c(c4cc(OC)c(OC)cc4c2cc1OC)CN1CCCC1C3.O=C(O)CC(O)(CC(=O)O)C(=O)O (stereo unspecified) | – | – | – | – | – | – | – | – | 65.2 | – | – | – | – | – | – | –
4 | COc1cc2c3c(c4cc(OC)c(OC)cc4c2cc1OC)CN1CCCC1C3.O=C(O)c1cc(S(=O)(=O)O)ccc1O (stereo unspecified) | 62.1 | 42.2 | 21.3 | 15.6 | 35.7 | 79.9 | 92.8 | 38.6 | – | – | – | – | – | – | – | –
5 | COc1ccc2c3c(c4cc(OC)c(OC)cc4c2c1)CC1CCCN1C3 (racemic) [(+/-)-ANTOFINE] | 54.4 | 66.3 | < 25 | 56.7 | 68.8 | 69.7 | 80.7 | 26.7 | – | – | – | – | – | – | – | –
6 | COc1ccc2c3c(c4cc(OC)c(OC)cc4c2c1)CN1CCCC1C3 (racemic) [(+/-)-DEOXYTYLOPHORININE] | 26.1 | 67.4 | < 25 | – | 65 | 66.7 | 75 | 60 | – | 79.2 | – | – | – | – | – | –
7 | CNCC(=O)N[C@@H](CO)C(=O)N[C@H]1[C@H](O)[C@@H](O)[C@H](n2ccc(N)nc2=O)O[C@@H]1C(N)=O [NINGNANMYCIN] | – | – | 440 (≈ 992 µM) | – | 28.2 | – | – | – | – | – | 27 | 42.1 | 59.3 | 23 | 50.5 | 51.3
8 | COc1cc2c3c(c4cc(OC)c(OC)cc4c2cc1OC)CN1CCCC1C3 (stereo unspecified) [TYLOPHORINE 2-HYDROXYSUCCINIC ACID SALT] | – | – | – | – | – | – | – | – | – | 69.1 | – | – | – | – | – | –
9 | COc1cc2c3c(c4cc(OC)c(OC)cc4c2cc1OC)CN1CCCC1C3.Nc1ccc(S(=O)(=O)O)cc1 (stereo unspecified) [TYLOPHORINE P-AMINOBENZENESULFONIC ACID SALT] | 34.5 | 75.6 | 14.3 | 31.4 | 58.8 | 74.3 | 80.9 | 38.6 | – | – | – | – | – | – | – | –
10 | COc1cc2c3c(c4cc(OC)c(OC)cc4c2cc1OC)CN1CCCC1C3.O=C(O)c1ccc(O)cc1 (stereo unspecified) [TYLOPHORINE P-HYDROXYBENZOIC ACID SALT] | 42.9 | 60.9 | 7.7 | 50 | 54.7 | 70 | 84.9 | 54.9 | – | – | – | – | – | – | – | –
